From ChEMBL document CHEMBL2384906, “Biological activity, design, synthesis and structure activity relationship of some novel derivatives of curcumin containing sulfonamides” (Eur J Med Chem, 2013)
≈ marks a conversion by molar mass, not a printed value. Calls of active or inactive are those of the source. The rule behind the calls is not given here.

Key:
[1] = system: Curvularia lunata; assay: Antifungal activity against Curvularia lunata MTCC 581 assessed as zone of inhibition at 80 uM after 48 hrs by disc diffusion method; assay type: functional; conditions: MTCC 581, 48 h, read-out: IZ
Outline: (§1)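 Spores from 4-day potato dextrose agar cultures, suspended in sterile water at 1.5 × 10⁵ CFU/mL. 0.2 mL was spread on potato dextrose agar. 5 mm filter-paper discs soaked with test compound were laid on the lawn. Incubation was 48 h at 28 °C, then the inhibition zone was measured in mm. Fluconazole was the positive control and acetone the negative control.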

[2] = system: Escherichia coli; assay: Antimicrobial activity against Escherichia coli ATCC 35218 assessed as diameter of inhibition zone at 80 uM after 24 hrs by Kirby -Baur disc diffusion method; assay type: functional
Outline: (§2)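 Kirby-Bauer disc diffusion was used. Acetone stocks (160 µM) were serially doubled down to 80, 40 and 20 µM. 4 µL of each went onto 5 mm sterile paper discs, which were dried 30 min at 50 °C. Inoculum was 1.5 × 10⁸ CFU/mL diluted to 3 × 10² CFU/mL, and 50 µL was spread on Mueller-Hinton agar. After 24 h at 37 °C the inhibition-zone diameter was measured. Ciprofloxacin served as positive control.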

[3] = system: Mus musculus; assay: Antiinflammatory activity in mouse assessed as inhibition of carrageenan-induced increase in paw volume at 200 mg/kg administered 1 hr prior to carrageenan challenge measured after 3 hrs relative to control; assay type: functional
Outline: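 Mice were fasted 2 h and placed in groups of five. Controls received saline i.p. Phenylbutazone was given at 100 mg/kg i.p., curcumin at 200 mg/kg i.p., and derivatives at 200 mg/kg. After 1 h, 0.1 mL of 1% carrageenan in saline was injected subplantar into the right hind paw. Paw volume was followed by plethysmometer for 3 h, and % inhibition was calculated as (Vc − Vt)/Vc × 100.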

[4] = system: Salmonella typhi; assay: Antimicrobial activity against Salmonella typhi ATCC 23564 assessed as diameter of inhibition zone at 80 uM after 24 hrs by Kirby -Baur disc diffusion method; assay type: functional, Salmonella enterica subsp. enterica serovar Typhi; conditions: Salmonella enterica, ATCC 23564, 24 h; read-out: DIZ
[5] = system: Staphylococcus aureus; assay: Antimicrobial activity against Staphylococcus aureus ATCC 11632 after 24 hrs by broth micro serial dilution method; assay type: functional; conditions: ATCC 11632, 24 h
Outline: (§3)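 This was broth microdilution in autoclaved Mueller-Hinton broth. 150 µL of compound per well was serially diluted […], and 50 µL of test organism was added. Plates were incubated 24 h at 37 °C and optical density was read.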

[6] = system: Staphylococcus aureus; assay: Antimicrobial activity against Staphylococcus aureus ATCC 11632 assessed as diameter of inhibition zone at 40 uM after 24 hrs by Kirby -Baur disc diffusion method; assay type: functional; outline: as §2
[7] = system: Escherichia coli; assay: Antimicrobial activity against Escherichia coli ATCC 35218 after 24 hrs by broth micro serial dilution method; assay type: functional; conditions: ATCC 35218, 24 h; outline: as §3
[8] = system: Staphylococcus aureus; assay: Antimicrobial activity against Staphylococcus aureus ATCC 11632 assessed as diameter of inhibition zone at 20 uM after 24 hrs by Kirby -Baur disc diffusion method; assay type: functional; outline: as §2
[9] = system: Curvularia lunata; assay: Antifungal activity against Curvularia lunata MTCC 581 assessed as zone of inhibition at 40 uM after 48 hrs by disc diffusion method; assay type: functional; conditions: MTCC 581, 48 h, read-out: IZ; outline: as §1
[10] = system: Trichoderma viride; assay: Antifungal activity against Trichoderma viride MTCC 1107 assessed as zone of inhibition at 80 uM after 48 hrs by disc diffusion method; assay type: functional; conditions: MTCC 1107, 48 h, read-out: IZ; outline: as §1
[11] = system: Curvularia lunata; assay: Antifungal activity against Curvularia lunata MTCC 581 after 48 hrs; assay type: functional; conditions: MTCC 581, 48 h
[12] = system: Salmonella typhi; assay: Antimicrobial activity against Salmonella typhi ATCC 23564 assessed as diameter of inhibition zone at 20 uM after 24 hrs by Kirby -Baur disc diffusion method; assay type: functional; conditions: Salmonella enterica subsp. enterica serovar Typhi
[13] = system: Pseudomonas aeruginosa; assay: Antimicrobial activity against Pseudomonas aeruginosa ATCC 15499 after 24 hrs by broth micro serial dilution method; assay type: functional; conditions: ATCC 15499, 24 h; outline: as §3
[14] = system: Curvularia lunata; assay: Antifungal activity against Curvularia lunata MTCC 581 assessed as zone of inhibition at 20 uM after 48 hrs by disc diffusion method; assay type: functional; outline: as §1
[15] = system: HepG2; assay: Cytotoxicity against human HepG2 cells after 24 hrs by MTT assay; assay type: functional, cell-based
Outline: (§4)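 The MTT assay seeded 5 × 10⁴ cells per well and grew them 24 h in RPMI 1640 with compound at 2.5–200 µM. Medium without cells was the blank and adriamycin the positive control. MTT was added for 4 h at 37 °C, formazan was solubilised, and absorbance was read at 570 nm. IC50 is the concentration that cuts viability 50% against untreated cells.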

[16] = system: Salmonella typhi; assay: Antimicrobial activity against Salmonella typhi ATCC 23564 after 24 hrs by broth micro serial dilution method; assay type: functional, Salmonella enterica subsp. enterica serovar Typhi; conditions: Salmonella enterica, ATCC 23564, 24 h
[17] = system: Staphylococcus aureus; assay: Antimicrobial activity against Staphylococcus aureus ATCC 11632 assessed as diameter of inhibition zone at 80 uM after 24 hrs by Kirby -Baur disc diffusion method; assay type: functional; conditions: ATCC 11632, 24 h, read-out: DIZ; outline: as §2
[18] = system: HeLa; assay: Cytotoxicity against human HeLa cells after 24 hrs by MTT assay; assay type: functional, cell-based; outline: as §4
[19] = system: Bacillus cereus; assay: Antimicrobial activity against Bacillus cereus MTCC 7350 assessed as diameter of inhibition zone at 40 uM after 24 hrs by Kirby -Baur disc diffusion method; assay type: functional; outline: as §2
[20] = system: Bacillus cereus; assay: Antimicrobial activity against Bacillus cereus MTCC 7350 assessed as diameter of inhibition zone at 20 uM after 24 hrs by Kirby -Baur disc diffusion method; assay type: functional; outline: as §2
[21] = system: QG-56; assay: Cytotoxicity against human QG56 cells after 24 hrs by MTT assay; assay type: functional, cell-based; outline: as §4
[22] = system: Bacillus cereus; assay: Antimicrobial activity against Bacillus cereus MTCC 7350 assessed as diameter of inhibition zone at 80 uM after 24 hrs by Kirby -Baur disc diffusion method; assay type: functional; conditions: MTCC 7350, 24 h, read-out: DIZ; outline: as §2
[23] = system: Aspergillus niger; assay: Antifungal activity against Aspergillus niger MTCC 1108 assessed as zone of inhibition at 80 uM after 48 hrs by disc diffusion method; assay type: functional; outline: as §1
[24] = system: Trichoderma viride; assay: Antifungal activity against Trichoderma viride MTCC 1107 assessed as zone of inhibition at 40 uM after 48 hrs by disc diffusion method; assay type: functional; conditions: MTCC 1107, 48 h, read-out: IZ; outline: as §1
[25] = system: Pseudomonas aeruginosa; assay: Antimicrobial activity against Pseudomonas aeruginosa ATCC 15499 assessed as diameter of inhibition zone at 20 uM after 24 hrs by Kirby -Baur disc diffusion method; assay type: functional; outline: as §2
[26] = system: HCT-116; assay: Cytotoxicity against human HCT116 cells after 24 hrs by MTT assay; assay type: functional, cell-based; outline: as §4
[27] = system: Aspergillus flavus; assay: Antifungal activity against Aspergillus flavus MTCC 1021 after 48 hrs; assay type: functional
[28] = system: Salmonella typhi; assay: Antimicrobial activity against Salmonella typhi ATCC 23564 assessed as diameter of inhibition zone at 40 uM after 24 hrs by Kirby -Baur disc diffusion method; assay type: functional; conditions: Salmonella enterica subsp. enterica serovar Typhi
[29] = system: Pseudomonas aeruginosa; assay: Antimicrobial activity against Pseudomonas aeruginosa ATCC 15499 assessed as diameter of inhibition zone at 80 uM after 24 hrs by Kirby -Baur disc diffusion method; assay type: functional; conditions: ATCC 15499, 24 h, read-out: DIZ; outline: as §2
[30] = system: Trichoderma viride; assay: Antifungal activity against Trichoderma viride MTCC 1107 assessed as zone of inhibition at 20 uM after 48 hrs by disc diffusion method; assay type: functional; outline: as §1
[31] = system: Bacillus cereus; assay: Antimicrobial activity against Bacillus cereus MTCC 7350 after 24 hrs by broth micro serial dilution method; assay type: functional; conditions: MTCC 7350, 24 h; outline: as §3
[32] = system: Aspergillus niger; assay: Antifungal activity against Aspergillus niger MTCC 1108 after 48 hrs; assay type: functional
[33] = system: Trichoderma viride; assay: Antifungal activity against Trichoderma viride MTCC 1107 after 48 hrs; assay type: functional; conditions: MTCC 1107, 48 h
[34] = system: Pseudomonas aeruginosa; assay: Antimicrobial activity against Pseudomonas aeruginosa ATCC 15499 assessed as diameter of inhibition zone at 40 uM after 24 hrs by Kirby -Baur disc diffusion method; assay type: functional; outline: as §2
[35] = system: Aspergillus flavus; assay: Antifungal activity against Aspergillus flavus MTCC 1021 assessed as zone of inhibition at 80 uM after 48 hrs by disc diffusion method; assay type: functional; outline: as §1
[36] = system: Escherichia coli; assay: Antimicrobial activity against Escherichia coli ATCC 35218 assessed as diameter of inhibition zone at 20 uM after 24 hrs by Kirby -Baur disc diffusion method; assay type: functional; outline: as §2
[37] = system: Escherichia coli; assay: Antimicrobial activity against Escherichia coli ATCC 35218 assessed as diameter of inhibition zone at 40 uM after 24 hrs by Kirby -Baur disc diffusion method; assay type: functional; outline: as §2

SMILES	zone of inhibition at 80 µM [1]	inhibition in vivo at 200 mg/kg [3]	MIC [5]	diameter of the inhibition zone (DIZ) [6]	MIC [7]	diameter of the inhibition zone (DIZ) [8]	zone of inhibition at 40 µM [9]	zone of inhibition at 80 µM [10]	MIC [11]	MIC [13]	IC50 [15]	zone of inhibition at 80 µM [17]	IC50 [18]	diameter of the inhibition zone (DIZ) [20]	IC50 [21]	zone of inhibition at 80 µM [22]	inhibition zone (IZ) [23]	zone of inhibition at 40 µM [24]	diameter of the inhibition zone (DIZ) [25]	IC50 [26]	other results
COc1cc(/C=C/c2noc(/C=C/c3ccc(O)c(OC)c3)c2/N=N/c2ccc(S(=O)(=O)Nc3nc(C)cc(C)n3)cc2)ccc1O	13 mm	41.9%	> 80 µM	inactive	> 80 µM	inactive	11 mm	13 mm	80 µM (≈ 52.4 µg/mL)	80 µM (≈ 52.4 µg/mL)	Not Active	12 mm	Not Active	inactive	Not Active	11 mm	inactive	11 mm	inactive	Not Active	diameter of the inhibition zone (DIZ) [2]: inactive; zone of inhibition at 80 µM [4]: 10 mm; diameter of the inhibition zone (DIZ) [12]: inactive; zone of inhibition at 20 µM ([14]; MTCC 581, 48 h, read-out: IZ): 9 mm; MIC [16]: > 80 µM; zone of inhibition at 40 µM ([19]; MTCC 7350, 24 h, read-out: DIZ): 9 mm; MIC ([27]; MTCC 1021, 48 h): > 80 µM; diameter of the inhibition zone (DIZ) [28]: inactive; zone of inhibition at 80 µM [29]: 15 mm; zone of inhibition at 20 µM ([30]; MTCC 1107, 48 h, read-out: IZ): 9 mm; MIC [31]: > 80 µM; MIC ([32]; MTCC 1108, 48 h): > 80 µM; MIC [33]: 80 µM (≈ 52.4 µg/mL); zone of inhibition at 40 µM ([34]; ATCC 15499, 24 h, read-out: DIZ): 10 mm; inhibition zone (IZ) [35]: inactive
COc1cc(/C=C/c2noc(/C=C/c3ccc(O)c(OC)c3)c2/N=N/c2ccc(S(=O)(=O)Nc3cc(C)on3)cc2)ccc1O	12 mm	22.5%	> 80 µM	inactive	> 80 µM	inactive	9 mm	12 mm	> 80 µM	> 80 µM	Not Active	9 mm	Not Active	inactive	Not Active	9 mm	inactive	9 mm	inactive	Not Active	zone of inhibition at 80 µM ([2]; ATCC 35218, 24 h, read-out: DIZ): 9 mm; diameter of the inhibition zone (DIZ) [36]: inactive; inhibition zone (IZ) [14]: inactive; diameter of the inhibition zone (DIZ) [19]: inactive; MIC [27]: inactive; zone of inhibition at 80 µM [29]: 9 mm; diameter of the inhibition zone (DIZ) [37]: inactive; inhibition zone (IZ) [30]: inactive; MIC [31]: > 80 µM; MIC [32]: inactive; MIC [33]: > 80 µM; diameter of the inhibition zone (DIZ) [34]: inactive; inhibition zone (IZ) [35]: inactive
